# Measurements as given in article PMC3068019 (EMBO Molecular Medicine, 2010).
# Assays:
# [1] = tested on: Q111 cells; assay: 3-NP toxicity, LIVE/DEAD viability assay, Q111 cells; assay type: cell-based, mouse
# [2] = tested on: PGC-1α mRNA, Q111 striatal cells; assay: PGC-1α mRNA by quantitative RT-PCR, Q111 cells; assay type: cell-based, mouse
# How it was run: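 Total RNA (2 µg) from Q7/Q111 striatal cells, run either by TaqMan one-step RNA-to-Ct or by Superscript III reverse transcription followed by TaqMan gene expression assays on real-time PCR. Quantified by the delta-delta CT method, normalised to 18S […].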
# [3] = tested on: glutathione; conditions: ref Mao et al, 2006; cited from earlier work
# [4] = tested on: Caspase; conditions: ref Bailey & Johnson, 2006; Jeitner et al, 2005; cited from earlier work
# [5] = tested on: DNAJB10; conditions: ref Karpuj et al, 2002; cited from earlier work
# [6] = tested on: HD model mice; conditions: ref Karpuj et al, 2002; Fox et al, 2004; cited from earlier work
# [7] = tested on: DNAJ (HSJ1b), striatal neurons; conditions: ref Borrell-Pages et al, 2006, cited from earlier work
# [8] = tested on: BDNF; conditions: ref Borrell-Pages et al, 2006; cited from earlier work
# [9] = tested on: Caenorhabditis elegans; conditions: ref Borrell-Pages et al, 2006; cited from earlier work
# [10] = tested on: PGC-1α; conditions: ref Milnerwood et al, 2010; Okamoto et al, 2009; cited from earlier work
structure (smiles),measurement,setting,value
"O=C(O)CC[N+](=O)[O-] [3-NP, 3-nitropropionic acid]","toxicity of 3-NP, Q111 compared with Q7 cells",[1]; 3-NP 10 mM for 48 h,more toxic to Q111 cells than to Q7 cells
"CCCC(=O)O [NaBu, Sodium butyrate]",effect on PGC-1α mRNA levels,[2],increased the mRNA levels of PGC-1α
"CC(/C=C/C(=O)NO)=C\[C@@H](C)C(=O)c1ccc(N(C)C)cc1 [TSA, Trichostatin A]",effect on PGC-1α mRNA levels,[2],increased the mRNA levels of PGC-1α
NCCSSCCN [cystamine],glutathione levels,[3],increases levels of the versatile antioxidant glutathione
same,caspase inhibition,[4],caspase inhibition
same,DNAJB10 in treated mice,[5],increased
same,neuroprotection in HD models,[6],neuroprotective
same,protection against 3-NP toxicity,"[1]; not shown, cell line not stated",protect against 3-NP toxicity
NCCS [cysteamine],DNAJB10 levels,[7],normalize DNAJB10 levels
same,DNAJ (HSJ1b) transcription and protein levels,[7]; striatal neurons in vitro,increased
same,trafficking of BDNF,[8],enhanced
same,protection of worms from toxic effects of mhtt,[9],protected worms
CC12CC3CC(C)(C1)CC(N)(C3)C2 [memantine],transcriptional dysregulation of PGC-1α induced by extrasynaptic glutamate,[10],appears to prevent transcriptional dysregulation of PGC-1α
